Published values from different studies.
Each line is one published result; the experiments were not run side by side.
Antigen peptide transporter 1/Antigen peptide transporter 2: Antigen peptide transporter 1/Antigen peptide transporter 2 (Homo sapiens, UniProt Q03518+Q03519)
CP: CP (Tobacco mosaic virus, UniProt P69687)
Cnr1: Cannabinoid receptor 1 (Cnr1, Rattus norvegicus, UniProt P20272)

O=C(/C=C/c1cccc(S(=O)(=O)Nc2ccccc2)c1)NO — Kd (Protein deacetylase HDAC6 (HDAC6, Homo sapiens, UniProt Q9UBN7); cell-free assay): 0.52 µM
COc1c(-c2ccccc2)oc2c(ccc3occc32)c1=O — IC50 (Cyclin-dependent kinase 7, with cyclin H (CDK7, Homo sapiens, UniProt P50613); enzyme activity; inhibitor; ADP detection): > 100 µM
CC[C@H](C)[C@H](NC(=O)[C@H](CC(C)C)NC(=O)[C@@H](N)CO)C(=O)NCC(=O)N[C@@H](CCCCN)C(=O)N[C@H](C(N)=O)C(C)C — EC50 (Proteinase-activated receptor 2 (F2RL1, Homo sapiens, UniProt P55085); calcium signal; agonist): 5.8 µM
C[C@H](N)C(=O)N[C@@H](CCCNC(=N)N)C(=O)N[C@@H](C)C(=O)N[C@@H](C)C(=O)N[C@@H](C)C(=O)N[C@@H](C)C(=O)N[C@@H](C)C(=O)N[C@@H](C)C(=O)N[C@@H](CCCCN)C(=O)O — IC50 (Antigen peptide transporter 1/Antigen peptide transporter 2; ligand displacement): 7 µM
NC(=O)c1ncn([C@@H]2O[C@H](CO)[C@@H](O)[C@H]2O)n1 — Kd (CP; binding; MST): 120 µM
CCCCCn1c2ccccc2c2cc(C(=O)NCC3CCN(CC(=O)NC(C)(C)C)CC3)ccc21 — Ki (Cnr1; ligand displacement; radioligand): > 5 µM
CC[C@H](C)[C@H](NC(=O)[C@H](CCCNC(=N)N)NC(=O)[C@H](C)N)C(=O)N[C@@H](CC(=O)O)C(=O)N[C@@H](CCCCN)C(=O)N1CCC[C@H]1C(=O)N[C@H](C(=O)N[C@@H](CC(C)C)C(=O)N[C@@H](C)C(=O)O)[C@@H](C)CC — IC50 (Antigen peptide transporter 1/Antigen peptide transporter 2; ligand displacement): 0.5 µM
C/C(N)=N\C(=N/S(=O)(=O)c1ccc(C(F)(F)F)cc1)N1C[C@H](c2ccccc2)C(c2ccc(Cl)cc2)=N1 — Ki (Cnr1; ligand displacement; radioligand; cell membranes): 0.008 µM
CNCC(=O)N[C@@H](CO)C(=O)N[C@H]1[C@H](O)[C@@H](O)[C@H](n2ccc(N)nc2=O)O[C@@H]1C(N)=O — Kd (CP; binding; MST): 9.2 µM
C[C@H](NC(=O)[C@H](CCC(=O)O)NC(=O)[C@@H](NC(=O)[C@H](CO)NC(=O)[C@H](CCCCN)NC(=O)[C@H](CCC(N)=O)NC(=O)[C@H](Cc1ccc(O)cc1)NC(=O)[C@H](CCCNC(=N)N)NC(=O)[C@@H](N)CCCNC(=N)N)[C@@H](C)O)C(=O)O — IC50 (Antigen peptide transporter 1/Antigen peptide transporter 2; ligand displacement): 0.7 µM
COc1ccc2cccc(C(CO)CNC(=O)CF)c2c1 (stereo not shown) — EC50 (Melatonin receptor type 1B (MTNR1B, Homo sapiens, UniProt P49286); β-arrestin recruitment; agonist): 0.00269 µM
CCCCCn1c2ccccc2c2cc(CN3CCCCC3)ccc21 — Ki (Cnr1; ligand displacement; radioligand; cell membranes): ~0.1 µM
CC(C)C[C@H](NC(=O)[C@H](CCC(=O)O)NC(=O)[C@@H](NC(=O)[C@H](CO)NC(=O)[C@H](CCCCN)NC(=O)[C@H](CCC(N)=O)NC(=O)[C@H](Cc1ccc(O)cc1)NC(=O)[C@H](CCCNC(=N)N)NC(=O)[C@H](CCCNC(=N)N)NC(=O)[C@H](C)N)[C@@H](C)O)C(=O)N[C@@H](C)C(=O)O — IC50 (Antigen peptide transporter 1/Antigen peptide transporter 2; ligand displacement): 2.6 µM
